Assays:
Type in all cases: functional
HeLa = assay: Growth inhibition of human HeLa cells after 48 hrs by SRB assay
In short: (§1)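 Cells grown in DMEM with 10% FBS, 5% CO2, 37 0C; seeded at densities set by doubling time, incubated 24 hrs, then exposed continuously 48 hrs to 0.01, 0.1, 1, 10, 100 µM; DMSO-treated cells as negative control. Fixed with cold 10% TCA (4 0C, 1 hr), stained 0.057% SRB 30 min, dye dissolved in 10 mM Tris, OD 510 nm; GI50 from [(Ti-Tz)/(C-Tz)]x100 = 50.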

[1] = Growth inhibition of human PANC1 cells after 48 hrs by SRB assay; conditions: PANC-1, 48 h; in short: as §1
MDA-MB-231 = assay: Growth inhibition of human MDA-MB-231 cells after 48 hrs by SRB assay; conditions: MDA-MB-231, 48 h; in short: as §1
A549 = assay: Growth inhibition of human A549 cells after 48 hrs by SRB assay; conditions: A549, 48 h; in short: as §1

| Compound | GI50 (HeLa) | GI50 (MDA-MB-231) | GI50 (A549) | GI50 [1] |
| --- | --- | --- | --- | --- |
| Cc1ccn2c(CN3CCCC3)c(-c3ccccc3)nc2n1 | 180 nM | 4830 nM | 4150 nM | 150 nM |
| c1ccc(-c2nc3ncccn3c2CN2CCCC2)cc1 | 70 nM | 70 nM | 50 nM | 60 nM |
| Cc1ccn2c(CN3CCCC3)c(-c3ccc(O)cc3)nc2n1 | 4760 nM | 1200 nM | 2480 nM | 7280 nM |
| c1ccc(-c2nc3ncccn3c2CN2CCNCC2)cc1 | 720 nM | 26700 nM | – | 9400 nM |
| CN(Cc1c(-c2ccccc2)nc2ncccn12)c1ccccc1 | 3120 nM | 320 nM | 5190 nM | 5760 nM |
| Cc1ccn2c(CN3CCCCC3)c(-c3ccccc3)nc2n1 | 1710 nM | 30 nM | 4040 nM | 20 nM |
| c1ccc(-c2nc3ncccn3c2CN2CCOCC2)cc1 | 1670 nM | 1410 nM | 210 nM | 770 nM |
| c1ccc(-c2nc3ncccn3c2CN2CCCCC2)cc1 | 2280 nM | 30 nM | 260 nM | 1310 nM |
| Cc1ccn2c(CN3CCCCC3)c(C(C)(C)C)nc2n1 | 450 nM | 350 nM | 7390 nM | 960 nM |
| Cc1ccn2c(CN3CCOCC3)c(-c3ccc(Cl)cc3)nc2n1 | 160 nM | 320 nM | 2570 nM | 1170 nM |
| COc1cccc2c1C(=O)c1c(O)c3c(c(O)c1C2=O)C[C@@](O)(C(=O)CO)C[C@@H]3O[C@H]1C[C@H](N)[C@H](O)[C@H](C)O1 [DOXORUBICIN] | 31 nM | 10 nM | < 10 nM | 10 nM |
| c1csc(-c2nc3ncccn3c2CN2CCCC2)c1 | 240 nM | 200 nM | 180 nM | 680 nM |
| Cc1ccn2c(CN3CCOCC3)c(-c3ccccc3)nc2n1 | 850 nM | 1430 nM | 1090 nM | 1830 nM |
| Cc1ccn2c(CN3CCN(Cc4c(C(C)(C)C)nc5nc(C)ccn45)CC3)c(C(C)(C)C)nc2n1 | 14500 nM | 25700 nM | – | 1400 nM |
| CC(C)(C)c1nc2ncccn2c1CN1CCCCC1 | 30 nM | 1490 nM | 330 nM | 4510 nM |
| Oc1ccc(-c2nc3ncccn3c2CN2CCCCC2)cc1 | 4030 nM | 7230 nM | 6890 nM | 200 nM |

The next lines start with results.

| GI50 (HeLa) | GI50 (MDA-MB-231) | GI50 (A549) | Compound | GI50 [1] |
| --- | --- | --- | --- | --- |
| 25600 nM | 4700 nM | – | Clc1ccc(-c2nc3ncccn3c2CN2CCN(Cc3c(-c4ccc(Cl)cc4)nc4ncccn34)CC2)cc1 | 240 nM |
| 2800 nM | 2300 nM | – | Cc1ccc(-c2nc3ncccn3c2CN2CCN(Cc3c(-c4ccc(C)cc4)nc4ncccn34)CC2)cc1 | 380 nM |
| 12600 nM | 31600 nM | – | c1ccc2cc(-c3nc4ncccn4c3CN3CCN(Cc4c(-c5ccc6ccccc6c5)nc5ncccn45)CC3)ccc2c1 | 79400 nM |
| 12700 nM | 15900 nM | – | Cc1ccn2c(CN3CCN(Cc4c(-c5ccccc5)nc5nc(C)ccn45)CC3)c(-c3ccccc3)nc2n1 | 600 nM |
| 2720 nM | 210 nM | – | Clc1ccc(-c2nc3ncccn3c2CN2CCN(Cc3c(-c4ccc(Cl)cc4Cl)nc4ncccn34)CC2)c(Cl)c1 | 27700 nM |
| 4500 nM | 12900 nM | – | Cc1ccc(S(=O)(=O)N2CCN(Cc3c(-c4ccccc4)nc4ncccn34)CC2)cc1 | 110 nM |
| 930 nM | < 10 nM | – | CN1CCN(Cc2c(-c3ccccc3)nc3ncccn23)CC1 | 350 nM |
| 9320 nM | 120 nM | – | COc1cc(OC)n2c(CN3CCN(Cc4c(-c5ccccc5)nc5nc(OC)cc(OC)n45)CC3)c(-c3ccccc3)nc2n1 | 510 nM |
| 930 nM | 7100 nM | – | c1csc(-c2nc3ncccn3c2CN2CCN(Cc3c(-c4cccs4)nc4ncccn34)CC2)c1 | 3700 nM |
| 480 nM | < 10 nM | – | Cc1ccccc1-c1nc2ncccn2c1CN1CCN(Cc2c(-c3ccccc3C)nc3ncccn23)CC1 | 120 nM |
| 890 nM | 1000 nM | – | Brc1ccc(-c2nc3ncccn3c2CN2CCN(Cc3c(-c4ccc(Br)cc4)nc4ncccn34)CC2)cc1 | 60 nM |
| 3240 nM | 270 nM | – | c1ccc(-c2nc3ncccn3c2CN2CCN(Cc3c(-c4ccccc4)nc4ncccn34)CC2)cc1 | 140 nM |
| 2400 nM | 1100 nM | – | CC(C)(C)c1nc2ncccn2c1CN1CCN(Cc2c(C(C)(C)C)nc3ncccn23)CC1 | 3900 nM |

Reference: ChEMBL document CHEMBL3596118, “Synthesis and antiproliferative activity of imidazo[1,2-a]pyrimidine Mannich bases” (2015)
